Key:
[1] = Cytotoxicity against mock-infected human CEM cells assessed as reduction of cell viability after 4 days; format: cell-based; conditions: mock-infected CEM (CCRF-CEM) cells
Procedure, shortened: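 Mock-infected CEM cells, plated as in the parallel infection assay at 4 × 10⁵/mL, mixed 1:1 with serial compound dilutions. CC₅₀ is the concentration reducing the number of viable cells by 50%.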

[2] = tested on: Human immunodeficiency virus 2; experiment: Antiviral activity against HIV2 ROD in CEM cells assessed as inhibition of virus-induced cytopathogenicity after 4 days; format: functional, organism-based; conditions: Human immunodeficiency virus 2, ROD, CCRF-CEM, 96 h
Procedure, shortened: (§1)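 CEM cells at 4 × 10⁵/mL infected with about 100 CCID₅₀ per mL of cell suspension (HIV-1 IIIB or HIV-2 ROD). Infected suspension mixed 1:1 with serial compound dilutions. Giant cell formation scored microscopically after 4 days. EC₅₀ is the concentration inhibiting virus-induced cytopathicity by 50%.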

[3] = tested on: Human immunodeficiency virus 1; experiment: Antiviral activity against HIV1 3B in CEM cells assessed as inhibition of virus-induced cytopathogenicity after 4 days; format: functional, organism-based; conditions: Human immunodeficiency virus 1, 3B, CCRF-CEM, 96 h; procedure, shortened: as §1
[4] = tested on: Human immunodeficiency virus 1; experiment: Antiviral activity against HIV1 in MT4 cells; format: functional, organism-based; conditions: Human immunodeficiency virus 1, MT4

| EC50 [2] | EC50 [3] | EC50 [4] | Structure (SMILES) | CC50 at 96 h [1] |
| --- | --- | --- | --- | --- |
| > 50 µM | > 50 µM | – | CCn1c(=O)c(C)cn([C@@H]2O[C@H](CO[Si](C)(C)C(C)(C)C)[C@@]3(NS(=O)(=O)C(c4ccccc4)=C3N)[C@H]2O[Si](C)(C)C(C)(C)C)c1=O | ≥ 10 µM |
| 30 µM | > 50 µM | – | Cc1cn([C@@H]2O[C@H](CO[Si](C)(C)C(C)(C)C)[C@@]3(NS(=O)(=O)C(c4ccccc4)=C3N)[C@H]2O[Si](C)(C)C(C)(C)C)c(=O)n(C(=O)OC(C)(C)C)c1=O | ≥ 10 µM |
| > 100 µM | 0.33 µM | 0.13 µM | Cc1cn([C@@H]2O[C@H](CO[Si](C)(C)C(C)(C)C)[C@@]3(NS(=O)(=O)C=C3N)[C@H]2O[Si](C)(C)C(C)(C)C)c(=O)[nH]c1=O | 19.1 µM |
| > 50 µM | > 50 µM | – | Cc1cn([C@@H]2O[C@H](CO[Si](C)(C)C(C)(C)C)[C@@]3(NS(=O)(=O)C(c4ccccc4)=C3N)[C@H]2O[Si](C)(C)C(C)(C)C)c(=O)n(C)c1=O | ≥ 10 µM |
| ≥ 2 µM | ≥ 2 µM | – | Cc1cn([C@@H]2O[C@H](CO[Si](C)(C)C(C)(C)C)[C@@]3(NS(=O)(=O)C(c4ccccc4)=C3N)[C@H]2O[Si](C)(C)C(C)(C)C)c(=O)[nH]c1=O | ≥ 10 µM |
| > 2 µM | > 2 µM | – | Cc1cn([C@@H]2O[C@H](CO[Si](C)(C)C(C)(C)C)[C@]3(C(N)=C(c4ccccc4)S(=O)(=O)N3C)[C@H]2O[Si](C)(C)C(C)(C)C)c(=O)n(C)c1=O | 10.9 µM |

| Structure (SMILES) | EC50 [2] | EC50 [3] | EC50 [4] | CC50 at 96 h [1] |
| --- | --- | --- | --- | --- |
| Cc1cn([C@@H]2O[C@H](CO[Si](C)(C)C(C)(C)C)[C@@]3(OS(=O)(=O)C=C3N)[C@H]2O[Si](C)(C)C(C)(C)C)c(=O)[nH]c1=O | > 4 µM | – | – | 16 µM |

Reference: ChEMBL document CHEMBL1144701, “Synthesis and anti-HIV1 biological activity of novel 5''-ATSAO compounds” (Bioorg Med Chem, 2008)
